Data published in article PMC7113734 (Antiviral Research, 2016).
Where two headings read alike, the source gives them in different places.

Key:
wild type HIV-1 RT = wild type HIV-1 RT (Human immunodeficiency virus type 1 group M subtype B, UniProt P04585); assay: Biochemical RT inhibition assay
[1] = tested on: IIIB strain of HIV-1 in CEM-SS cells; assay: Combination drug interaction evaluation; type: cell-based
Procedure, shortened: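 CEM-SS cells infected with HIV-1 IIIB; inhibition of cytopathic effect measured for the test compound in two-drug combinations with known anti-HIV agents. Efficacy and toxicity analysed by Prichard–Shipman MacSynergy II. Expected additive inhibition computed from each agent's single-agent dose–response; inhibition above expected at each concentration calculated at 95%, 99% and 99.9% confidence. −99 to −51 μM2% scored antagonistic; <−100 highly antagonistic.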

Pharmacokinetics in rats = type: in vivo; conditions: male, Sprague-Dawley, rat, plasma
Procedure, shortened: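 Male Sprague-Dawley rats, n = 3 per route. Prodrug given as IV bolus (50 mg/kg, 12.5 mg/mL in 5% DMSO/50% PEG300 in saline) or PO (1000 mg/kg, […] in 2% CMC suspension). Blood sampled over 24 h into sodium fluoride plus citric acid, kept on wet ice <10 min, then centrifuged at 4 °C. Plasma stored at −80 °C; prodrug and active metabolite quantified by UPLC-MS/MS (prodrug LLOQ 0.10 ng/mL).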

[2] = tested on: clinical HIV-1 subtype B virus 92US723; assay: Antiviral activity with added serum proteins in fresh human PBMCs; type: cell-based; conditions: 50% human serum, AAGP or HSA vs medium only
HIV strain 92US727 = assay: Cell-to-cell virus transmission assay in fresh human PBMCs; type: cell-based, HIV-1
Procedure, shortened: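 HIV-infected fresh human PBMCs treated 3 days with six concentrations of test compound. Passaged every 3 days for three passages at fixed compound concentration; 80% of culture volume replaced with fresh compound-containing medium and uninfected cells. Cell-free supernatants collected on sub-culture days for RT activity and extracellular p24 antigen. TCID50 per passage by endpoint dilution.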

HIV-1 protease = HIV-1 protease (Human immunodeficiency virus type 1 group M subtype B, UniProt P04585); assay: HIV-1 protease inhibition assay; type: biochemical
hERG = hERG (Homo sapiens, UniProt Q12809); assay: Standard hERG test for cardiotoxicity
HIV-1IIIB [3] = assay: Antiviral activity with added serum proteins in CEM-SS cells; type: cell-based
HIVIIIB = assay: Cell-to-cell virus transmission assay in CEM-SS cells; type: cell-based, HIV-1
[4] = tested on: HL2/3 cells expressing HIV-1 gp120 and gp41 fusing with HeLa-CD4-LTR-β-gal cells; assay: Fusion inhibition assay; type: cell-based; conditions: Human immunodeficiency virus 1, HL2/3, read-out: Fusion inhibition EC50 ± SD
Procedure, shortened: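 HeLa-CD4-LTR-β-Gal cells incubated with test compound for 1 h at 37°C/5% CO2, then co-cultured 48 h with HL2/3 cells. Cells lysed and β-galactosidase expression measured by chemiluminescent Gal-Screen.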

[5] = tested on: drug resistant clinical HIV isolates; assay: Antiviral activity against drug-resistant HIV-1 in PBMCs; type: cell-based; conditions: Human immunodeficiency virus 1, PBMC
MT-4 cells = assay: Toxicity to MT-4 cells; type: cell-based; conditions: all assays
[6] = tested on: HIV attachment to HeLa-CD4-LTR-β-gal cells; assay: Attachment inhibition assay; type: cell-based, HIV-1; conditions: Human immunodeficiency virus 1, read-out: Attachment inhibition EC50 ± SD
[7] = tested on: drug-resistant HIV-1 strains; assay: Antiviral activity against drug-resistant HIV-1 strains in MT-4; type: cell-based; conditions: MT-4
HIV-1 integrase = HIV-1 integrase (Human immunodeficiency virus type 1 group M subtype B, UniProt P04585); assay: HIV-1 integrase inhibition assay; type: biochemical
cytochrome P450 enzymes = assay: Inhibition of cytochrome P450 enzymes; type: in vitro ADME
in vitro = conditions: human, CC50 (cytotoxic concentration), fresh human PBMCs
HIV-1IIIB [8] = assay: Drug-resistant virus selection by serial dose escalation; type: cell-based; conditions: fourteen passages, CEM-SS cells

Sequence of hERG (Q12809 whole entry): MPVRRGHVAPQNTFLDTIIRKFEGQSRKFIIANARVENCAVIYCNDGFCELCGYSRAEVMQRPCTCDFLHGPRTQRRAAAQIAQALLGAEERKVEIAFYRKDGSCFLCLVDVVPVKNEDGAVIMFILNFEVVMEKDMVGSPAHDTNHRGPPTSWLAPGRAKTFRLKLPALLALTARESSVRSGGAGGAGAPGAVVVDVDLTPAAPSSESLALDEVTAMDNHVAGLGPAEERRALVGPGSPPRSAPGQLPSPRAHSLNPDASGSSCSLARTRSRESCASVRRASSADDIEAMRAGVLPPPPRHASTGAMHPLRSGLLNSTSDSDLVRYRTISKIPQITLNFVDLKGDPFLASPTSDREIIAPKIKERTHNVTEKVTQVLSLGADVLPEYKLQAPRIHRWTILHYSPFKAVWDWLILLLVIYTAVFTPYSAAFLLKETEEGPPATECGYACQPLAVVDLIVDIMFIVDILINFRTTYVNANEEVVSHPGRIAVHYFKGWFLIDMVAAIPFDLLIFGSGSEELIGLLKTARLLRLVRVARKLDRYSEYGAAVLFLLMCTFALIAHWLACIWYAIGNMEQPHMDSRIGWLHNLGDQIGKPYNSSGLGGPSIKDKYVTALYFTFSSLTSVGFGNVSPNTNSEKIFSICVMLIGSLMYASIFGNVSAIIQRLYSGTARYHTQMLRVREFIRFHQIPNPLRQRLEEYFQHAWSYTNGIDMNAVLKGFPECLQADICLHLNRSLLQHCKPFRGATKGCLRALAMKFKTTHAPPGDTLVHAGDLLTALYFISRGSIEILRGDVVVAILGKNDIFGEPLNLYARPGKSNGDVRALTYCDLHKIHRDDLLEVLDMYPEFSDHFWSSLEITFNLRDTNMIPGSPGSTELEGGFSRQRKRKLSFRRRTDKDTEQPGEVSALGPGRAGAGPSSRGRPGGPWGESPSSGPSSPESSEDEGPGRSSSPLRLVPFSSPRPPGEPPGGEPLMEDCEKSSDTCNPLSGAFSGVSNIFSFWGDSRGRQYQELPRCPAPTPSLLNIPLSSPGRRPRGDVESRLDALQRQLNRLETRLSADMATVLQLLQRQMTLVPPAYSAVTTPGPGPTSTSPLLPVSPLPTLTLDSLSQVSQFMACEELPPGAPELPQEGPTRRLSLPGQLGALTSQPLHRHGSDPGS

Structure (SMILES): CCCC(=O)OCSc1ccccc1C(=O)NCCC(N)=O [NS1040, ((2-((3-amino-3-oxopropyl)carbamoyl)phenyl)thio)methyl butyrate]
- EC50 (wild type HIV-1 RT): > 100 µM
- mean synergy volume ([1]; in combination with amprenavir): 111 ± 27.8 μM^2%
- mean synergy volume ([1]; in combination with enfuviritide): 115 ± 39.5 μM^2%
- mean synergy volume ([1]; in combination with lamivudine): 180 ± 128 μM^2%
- mean synergy volume ([1]; in combination with lopinavir): 212 ± 62.2 μM^2%
- mean synergy volume ([1]; in combination with nelfinavir): 282 ± 61.5 μM^2%
- mean synergy volume ([1]; in combination with ritonavir): 143 ± 33.5 μM^2%
- mean synergy volume ([1]; in combination with stavudine): 110 ± 68 μM^2%
- concentration at 1 h (Pharmacokinetics in rats; iv, 50 mg/kg): < 0.1 ng/mL
- concentration at 0.75 h (Pharmacokinetics in rats; po, 1000 mg/kg): < 0.1 ng/mL
- change in antiviral activity with serum protein additives [2]: no significant change in antiviral activity
- RT (HIV strain 92US727; Passage 1, 5 μM): 222 cpm
- TCID50/mL (HIV strain 92US727; Passage 1, 5 μM): 4.18 × 10^2 TCID50/mL
- p24 (HIV strain 92US727; Passage 1, 5 μM): 766 pg/mL
- RT (HIV strain 92US727; Passage 2, 5 μM): 595 cpm
- TCID50/mL (HIV strain 92US727; Passage 2, 5 μM): 6.86 × 10^3 TCID50/mL
- p24 (HIV strain 92US727; Passage 2, 5 μM): 1731 pg/mL
- RT (HIV strain 92US727; Passage 3, 5 μM): 9728 cpm
- TCID50/mL (HIV strain 92US727; Passage 3, 5 μM): 6.52 × 10^4 TCID50/mL
- p24 (HIV strain 92US727; Passage 3, 5 μM): 61,967 pg/mL
- EC50 (HIV-1 protease): > 100 µM
- hERG test for cardiotoxicity (hERG): negative
- fold decrease in potency (HIV-1IIIB [3]; in the presence of 50% human AB serum): ~4.5 fold
- fold decrease in potency (HIV-1IIIB [3]; in the presence of HSA (10 mg/mL)): did not exhibit a significant decrease in potency
- fold less effective than MDH-1-38 at reducing cell to cell HIV transmission (HIVIIIB): approximately 3 fold
- RT (HIVIIIB; Passage 1, 2 μM): 27 cpm
- TCID50/mL (HIVIIIB; Passage 1, 2 μM): 0 TCID50/mL
- p24 (HIVIIIB; Passage 1, 2 μM): 725 pg/mL
- RT (HIVIIIB; Passage 2, 2 μM): 1063 cpm
- p24 (HIVIIIB; Passage 2, 2 μM): 85,803 pg/mL
- RT (HIVIIIB; Passage 3, 2 μM): 7036 cpm
- TCID50/mL (HIVIIIB; Passage 3, 2 μM): 1.31 × 10^4 TCID50/mL
- p24 (HIVIIIB; Passage 3, 2 μM): 1,570,937 pg/mL
- EC50 [4]: > 100 µM
- EC50 ([5]; read-out: PBMC/HIV-1 EC50 ± SD, Multi-drug resistant AD. MDR): 7.21 ± 4.38 µM
- EC50 ([5]; read-out: PBMC/HIV-1 EC50 ± SD, Multi-drug resistant MDR769): 4.77 ± 0.95 µM
- EC50 ([5]; read-out: PBMC/HIV-1 EC50 ± SD, NNRTI-resistant A17R): 10 ± 4.78 µM
- EC50 ([5]; read-out: PBMC/HIV-1 EC50 ± SD, NNRTI-resistant N119): 5.9 ± 1.31 µM
- EC50 ([5]; read-out: PBMC/HIV-1 EC50 ± SD, PI-resistant 144-44): 8.38 ± 5.4 µM
- EC50 ([5]; read-out: PBMC/HIV-1 EC50 ± SD, PI-resistant 1002-60): 3.66 ± 0.28 µM
- EC50 ([5]; read-out: PBMC/HIV-1 EC50 ± SD, PI-resistant 1022-48): 3.45 ± 2.26 µM
- EC50 ([5]; read-out: PBMC/HIV-1 EC50 ± SD, PI-resistant 1026-60): 3.29 ± 0.57 µM
- EC50 ([5]; read-out: PBMC/HIV-1 EC50 ± SD, PI-resistant 1064-52): 2.62 ± 1.87 µM
- EC50 ([5]; read-out: PBMC/HIV-1 EC50 ± SD, Wild Type 92US727): 5.58 ± 0.12 µM
- non-toxic up to high test concentration (MT-4 cells): > 100 µM
- EC50 [6]: > 100 µM
- EC50 ([7]; Human immunodeficiency virus 1, read-out: Mean EC50 ± SD, AZT- and NNRTI-resistant, RT 4xAZT/L100I): 3.54 ± 2.02 µM
- EC50 ([7]; Human immunodeficiency virus 1, read-out: Mean EC50 ± SD, AZT- and NNRTI-resistant, RT 4xAZT/Y181C): 5.24 ± 0.18 µM
- EC50 ([7]; Human immunodeficiency virus 1, read-out: Mean EC50 ± SD, AZT-resistant, RT 4xAZT (D67N/K70R/T215Y/K219Q)): 4.24 ± 0.91 µM
- EC50 ([7]; Human immunodeficiency virus 1, read-out: Mean EC50 ± SD, Atazanavir-resistant, PR I50L): 1.27 ± 0.19 µM
- EC50 ([7]; Human immunodeficiency virus 1, read-out: Mean EC50 ± SD, Didanosine-resistant, RT L74V): 4.59 ± 0.61 µM
- EC50 ([7]; Human immunodeficiency virus 1, read-out: Mean EC50 ± SD, Enfuviritide-resistant, Env V38A/N126K): 5.48 ± 0.01 µM
- EC50 ([7]; Human immunodeficiency virus 1, read-out: Mean EC50 ± SD, Indinavir-, Ritonavir-resistant, PR I84V): 3.33 ± 0.44 µM
- EC50 ([7]; Human immunodeficiency virus 1, read-out: Mean EC50 ± SD, Indinavir-, Ritonavir-resistant, PR V82A): 6.73 ± 1.06 µM
- EC50 ([7]; Human immunodeficiency virus 1, read-out: Mean EC50 ± SD, Indinavir-, Ritonavir-resistant, PR V82F/I84V): 3.52 ± 1.7 µM
- EC50 ([7]; Human immunodeficiency virus 1, read-out: Mean EC50 ± SD, Lamivudine-resistant, RT M184V): 3.5 ± 1.1 µM
- EC50 ([7]; Human immunodeficiency virus 1, read-out: Mean EC50 ± SD, NNRTI-resistant, RT K103N/Y181C): 5.19 ± 0.06 µM
- EC50 ([7]; Human immunodeficiency virus 1, read-out: Mean EC50 ± SD, NNRTI-resistant, RT K103N): 5.02 ± 0.14 µM
- EC50 ([7]; Human immunodeficiency virus 1, read-out: Mean EC50 ± SD, NNRTI-resistant, RT L100I): 1.61 ± 0.41 µM
- EC50 ([7]; Human immunodeficiency virus 1, read-out: Mean EC50 ± SD, NNRTI-resistant, RT V106A): 4.07 ± 0.78 µM
- EC50 ([7]; Human immunodeficiency virus 1, read-out: Mean EC50 ± SD, NNRTI-resistant, RT V108I): 4.7 ± 0.17 µM
- EC50 ([7]; Human immunodeficiency virus 1, read-out: Mean EC50 ± SD, NNRTI-resistant, RT V179D): 5.01 ± 0.31 µM
- EC50 ([7]; Human immunodeficiency virus 1, read-out: Mean EC50 ± SD, NNRTI-resistant, RT Y181C): 4.52 ± 1.07 µM
- EC50 ([7]; Human immunodeficiency virus 1, read-out: Mean EC50 ± SD, NNRTI-resistant, RT Y188C): 4.72 ± 0.55 µM
- EC50 ([7]; Human immunodeficiency virus 1, read-out: Mean EC50 ± SD, Raltegravir-resistant, IN Q148H/G140S): 4.16 ± 0.26 µM
- EC50 ([7]; Human immunodeficiency virus 1, read-out: Mean EC50 ± SD, Saquinavir-resistant, PR G48V/L90M): 1.1 ± 0.32 µM
- EC50 ([7]; Human immunodeficiency virus 1, read-out: Mean EC50 ± SD, Tenofovir-resistant, RT K65R): 5.21 ± 0.08 µM
- EC50 (HIV-1 integrase): > 100 µM
- inhibition of cytochrome P450 enzymes (cytochrome P450 enzymes): neither NS1040 nor MDH-1-38 had significant inhibitory activity
- CC50 (in vitro): > 216 µM
- selection of resistant virus (HIV-1IIIB [8]): did not result in resistance
